ChEMBL document CHEMBL1157725 (Bioorg Med Chem, 2010)

Experiments:
[1] = system: MCF7; experiment: Antiproliferative activity against human MCF7 cells after 24 hrs by SRB assay; assay type: functional, cell-based; conditions: MCF7, 24 h
Procedure, shortened: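 MCF-7 cells are grown for 24 h with or without drug, then for a further 48 h. Total cell protein is measured by sulforhodamine B staining, and the IC₅₀ is derived from it.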

[2] = Inhibition of tubulin polymerization by turbidimetry
Procedure, shortened: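 Tubulin at 10 µM (1.0 mg/mL). Polymerization followed turbidimetrically at 350 nm in temperature-controlled spectrophotometers.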

[3] = Inhibition of tubulin in rat A10 cells assessed as induction of cellular microtubule disassembly after 18 hrs by indirect immunofluorescence technique; assay type: cell-based; conditions: A10, 18 h
Procedure, shortened: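 A-10 cells plated on glass coverslips and treated with compound at varying concentrations for 18 h. After fixation, microtubules immunostained with a β-tubulin antibody (indirect immunofluorescence) and nuclei stained with DAPI. Read by fluorescence microscopy. Percentage of cellular microtubule loss estimated visually across the concentration range.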

With COc1ccc(C(=O)/C=C/c2cc(OC)c(OC)c(OC)c2)cc1B(O)O the IC50 [1] was > 2.5 µM, the IC50 [2] was > 40 µM and the EC50 [3] was > 15 µM.
